Results taken from ChEMBL document CHEMBL1255409, “In vitro activity of ceftaroline against 623 diverse strains of anaerobic bacteria” (2010).
In brackets after ≈: the same amount, converted by molar mass.

Tests used:
Type in all cases: functional
Prevotella bivia = experiment: Antimicrobial activity against Prevotella bivia under anaerobic conditions after 44 hrs by CLSI-M11-47 protocol based agar dilution method
Procedure, shortened: (§1)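 Clinical isolates were stored at −70°C in 20% skim milk and identified phenotypically or by partial 16S rRNA sequencing. Each strain was subcultured twice from frozen stock. Cell paste from 48-h cultures was suspended in brucella broth to a 0.5 McFarland standard. About 10^5 CFU per spot were applied by Steers replicator to agar dilution plates prepared on the day of testing. Plates were incubated 44 h at 37°C in an anaerobic chamber. MIC was taken as the lowest concentration giving complete inhibition or marked reduction of growth versus the drug-free control.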

Clostridium bolteae = experiment: Antimicrobial activity against Clostridium bolteae under anaerobic conditions after 44 hrs by CLSI-M11-47 protocol based agar dilution method; details: Enterocloster bolteae
Procedure, shortened: (§2)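 Reference agar dilution per CLSI M11-A7 with plates made on test day. Clinical isolates were stored at −70°C in 20% skim milk, subcultured twice, and 48-h cell paste was suspended in brucella broth to 0.5 McFarland. About 10^5 CFU/spot was applied with a Steers replicator. Plates were incubated 44 h at 37°C anaerobically. MIC was the lowest concentration giving complete inhibition or marked growth reduction versus the drug-free control.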

Eubacterium contortum = experiment: Antimicrobial activity against Eubacterium contortum under anaerobic conditions after 44 hrs by CLSI-M11-47 protocol based agar dilution method; details: Faecalicatena contorta; procedure, shortened: as §2
Phocaeicola vulgatus = experiment: Antimicrobial activity against Bacteroides vulgatus under anaerobic conditions after 44 hrs by CLSI-M11-47 protocol based agar dilution method; procedure, shortened: as §2
Eubacterium saburreum = experiment: Antimicrobial activity against Eubacterium saburreum under anaerobic conditions after 44 hrs by CLSI-M11-47 protocol based agar dilution method; details: Lachnoanaerobaculum saburreum; procedure, shortened: as §2
[1] = system: Peptostreptococcus stomatis; experiment: Antimicrobial activity against Peptostreptococcus stomatis under anaerobic conditions after 44 hrs by CLSI-M11-47 protocol based agar dilution method; procedure, shortened: as §1
Eubacterium cylindroides = experiment: Antimicrobial activity against Eubacterium cylindroides under anaerobic conditions after 44 hrs by CLSI-M11-47 protocol based agar dilution method; details: Faecalitalea cylindroides; procedure, shortened: as §2
Bacteroides ovatus = experiment: Antimicrobial activity against Bacteroides ovatus under anaerobic conditions after 44 hrs by CLSI-M11-47 protocol based agar dilution method; procedure, shortened: as §2
Clostridium glycolicum = experiment: Antimicrobial activity against Clostridium glycolicum under anaerobic conditions after 44 hrs by CLSI-M11-47 protocol based agar dilution method; details: Terrisporobacter glycolicus; procedure, shortened: as §2
Prevotella bergensis = experiment: Antimicrobial activity against Prevotella bergensis under anaerobic conditions after 44 hrs by CLSI-M11-47 protocol based agar dilution method; details: Hallella bergensis; procedure, shortened: as §1
Peptoniphilus lacrimalis = experiment: Antimicrobial activity against Peptoniphilus lacrimalis under anaerobic conditions after 44 hrs by CLSI-M11-47 protocol based agar dilution method; procedure, shortened: as §1
Schaalia odontolytica = experiment: Antimicrobial activity against Actinomyces odontolyticus under anaerobic conditions after 44 hrs by CLSI-M11-47 protocol based agar dilution method; procedure, shortened: as §2
Anaerococcus murdochii = experiment: Antimicrobial activity against Anaerococcus murdochii under anaerobic conditions after 44 hrs by CLSI-M11-47 protocol based agar dilution method; procedure, shortened: as §2
Collinsella aerofaciens = experiment: Antimicrobial activity against Colinsella aerofaciens under anaerobic conditions after 44 hrs by CLSI-M11-47 protocol based agar dilution method; procedure, shortened: as §2
Fusobacterium varium = experiment: Antimicrobial activity against Fusobacterium varium under anaerobic conditions after 44 hrs by CLSI-M11-47 protocol based agar dilution method; procedure, shortened: as §1
[2] = system: Paeniclostridium sordellii; experiment: Antimicrobial activity against Clostridium sordellii under anaerobic conditions after 44 hrs by CLSI-M11-47 protocol based agar dilution method; details: Paraclostridium sordellii; procedure, shortened: as §2
Schaalia meyeri = experiment: Antimicrobial activity against Actinomyces meyeri under anaerobic conditions after 44 hrs by CLSI-M11-47 protocol based agar dilution method; procedure, shortened: as §2
Clostridium aldenense = experiment: Antimicrobial activity against Clostridium aldenense under anaerobic conditions after 44 hrs by CLSI-M11-47 protocol based agar dilution method; details: Enterocloster aldenensis; procedure, shortened: as §2
Clostridium perfringens = experiment: Antimicrobial activity against Clostridium perfringens under anaerobic conditions after 44 hrs by CLSI-M11-47 protocol based agar dilution method
Peptoniphilus harei = experiment: Antimicrobial activity against Peptoniphilus harei under anaerobic conditions after 44 hrs by CLSI-M11-47 protocol based agar dilution method; procedure, shortened: as §1
Prevotella nanceiensis = experiment: Antimicrobial activity against Prevotella nanceiensis under anaerobic conditions after 44 hrs by CLSI-M11-47 protocol based agar dilution method; details: Hoylesella nanceiensis; procedure, shortened: as §1
Clostridium cadaveris = experiment: Antimicrobial activity against Clostridium cadaveris under anaerobic conditions after 44 hrs by CLSI-M11-47 protocol based agar dilution method; procedure, shortened: as §2
Fusobacterium nucleatum = experiment: Antimicrobial activity against Fusobacterium nucleatum under anaerobic conditions after 44 hrs by CLSI-M11-47 protocol based agar dilution method; procedure, shortened: as §1
Atopobium parvulum = experiment: Antimicrobial activity against Atopobium parvulum under anaerobic conditions after 44 hrs by CLSI-M11-47 protocol based agar dilution method; details: Lancefieldella parvula; procedure, shortened: as §2
[3] = system: Clostridium celerecrescens; experiment: Antimicrobial activity against Clostridium celerecrescens under anaerobic conditions after 44 hrs by CLSI-M11-47 protocol based agar dilution method; details: Lacrimispora celerecrescens; procedure, shortened: as §2
Clostridium hylemonae = experiment: Antimicrobial activity against Clostridium hylemonae under anaerobic conditions after 44 hrs by CLSI-M11-47 protocol based agar dilution method; procedure, shortened: as §2
Clostridium tertium = experiment: Antimicrobial activity against Clostridium tertium under anaerobic conditions after 44 hrs by CLSI-M11-47 protocol based agar dilution method; procedure, shortened: as §2
Clostridium symbiosum = experiment: Antimicrobial activity against Clostridium symbiosum under anaerobic conditions after 44 hrs by CLSI-M11-47 protocol based agar dilution method; procedure, shortened: as §2
Bacteroides caccae = experiment: Antimicrobial activity against Bacteroides caccae under anaerobic conditions after 44 hrs by CLSI-M11-47 protocol based agar dilution method; procedure, shortened: as §2
Prevotella buccae = experiment: Antimicrobial activity against Prevotella buccae under anaerobic conditions after 44 hrs by CLSI-M11-47 protocol based agar dilution method; details: Segatella buccae; procedure, shortened: as §1
Clostridioides difficile = experiment: Antimicrobial activity against Clostridium difficile under anaerobic conditions after 44 hrs by CLSI-M11-47 protocol based agar dilution method; procedure, shortened: as §2
[4] = system: Paraclostridium bifermentans; experiment: Antimicrobial activity against Clostridium bifermentans under anaerobic conditions after 44 hrs by CLSI-M11-47 protocol based agar dilution method; procedure, shortened: as §2

For `CO/N=C(\C(=O)N[C@@H]1C(=O)N2C(C(=O)O)=C(CSc3nc(=O)c(O)nn3C)CS[C@H]12)c1csc(N)n1` [CEFTRIAXONE], which MIC50 (Prevotella bivia) is on record?
Its MIC50 is 2 µg/mL (≈ 3.61 µM).

What about the MIC90 (Prevotella bivia) of the same compound?
Its MIC90 is > 64 µg/mL.

And the MIC50 (Clostridium bolteae)?
The MIC50 was 4 µg/mL (≈ 7.21 µM).

And the MIC90 (Clostridium bolteae)?
Its MIC90 is 32 µg/mL (≈ 57.7 µM).

And the MIC50 (Eubacterium contortum)?
Its MIC50 is 0.5 µg/mL (≈ 0.902 µM).

What about the MIC90 (Eubacterium contortum) of the same compound?
The MIC90 was 2 µg/mL (≈ 3.61 µM).

What about the MIC50 (Phocaeicola vulgatus) of the same compound?
Its MIC50 is > 64 µg/mL.

And the MIC90 (Phocaeicola vulgatus)?
The MIC90 was > 64 µg/mL.

And the MIC50 (Eubacterium saburreum)?
Its MIC50 is 0.5 µg/mL (≈ 0.902 µM).

What about the MIC90 (Eubacterium saburreum) of the same compound?
Its MIC90 is 2 µg/mL (≈ 3.61 µM).

What about the MIC50 [1] of the same compound?
Its MIC50 is 2 µg/mL (≈ 3.61 µM).

And the MIC90 [1]?
Its MIC90 is 8 µg/mL (≈ 14.4 µM).

And the MIC50 (Eubacterium cylindroides)?
The MIC50 was 0.5 µg/mL (≈ 0.902 µM).

And the MIC90 (Eubacterium cylindroides)?
The MIC90 was 2 µg/mL (≈ 3.61 µM).

And the MIC50 (Bacteroides ovatus)?
Its MIC50 is > 64 µg/mL.

What about the MIC90 (Bacteroides ovatus) of the same compound?
The MIC90 was > 64 µg/mL.

What about the MIC50 (Clostridium glycolicum) of the same compound?
Its MIC50 is 2 µg/mL (≈ 3.61 µM).

What about the MIC90 (Clostridium glycolicum) of the same compound?
The MIC90 was 64 µg/mL (≈ 115 µM).

What about the MIC50 (Prevotella bergensis) of the same compound?
The MIC50 was 1 µg/mL (≈ 1.8 µM).

And the MIC90 (Prevotella bergensis)?
The MIC90 was 8 µg/mL (≈ 14.4 µM).

And the MIC50 (Peptoniphilus lacrimalis)?
The MIC50 was 0.25 µg/mL (≈ 0.451 µM).

What about the MIC90 (Peptoniphilus lacrimalis) of the same compound?
The MIC90 was 16 µg/mL (≈ 28.9 µM).

What about the MIC50 (Schaalia odontolytica) of the same compound?
Its MIC50 is 0.125 µg/mL (≈ 0.225 µM).

And the MIC90 (Schaalia odontolytica)?
Its MIC90 is 0.5 µg/mL (≈ 0.902 µM).

And the MIC50 (Anaerococcus murdochii)?
Its MIC50 is 0.25 µg/mL (≈ 0.451 µM).

What about the MIC90 (Anaerococcus murdochii) of the same compound?
Its MIC90 is 16 µg/mL (≈ 28.9 µM).

What about the MIC50 (Collinsella aerofaciens) of the same compound?
Its MIC50 is 0.5 µg/mL (≈ 0.902 µM).

And the MIC90 (Collinsella aerofaciens)?
The MIC90 was 2 µg/mL (≈ 3.61 µM).

And the MIC50 (Fusobacterium varium)?
The MIC50 was 1 µg/mL (≈ 1.8 µM).

And the MIC90 (Fusobacterium varium)?
The MIC90 was 8 µg/mL (≈ 14.4 µM).

And the MIC50 [2]?
The MIC50 was 2 µg/mL (≈ 3.61 µM).

And the MIC90 [2]?
The MIC90 was 64 µg/mL (≈ 115 µM).

What about the MIC50 (Schaalia meyeri) of the same compound?
Its MIC50 is 0.125 µg/mL (≈ 0.225 µM).

What about the MIC90 (Schaalia meyeri) of the same compound?
Its MIC90 is 0.5 µg/mL (≈ 0.902 µM).

And the MIC50 (Clostridium aldenense)?
The MIC50 was 4 µg/mL (≈ 7.21 µM).

What about the MIC90 (Clostridium aldenense) of the same compound?
The MIC90 was 32 µg/mL (≈ 57.7 µM).

And the MIC50 (Clostridium perfringens)?
Its MIC50 is 0.5 µg/mL (≈ 0.902 µM).

What about the MIC90 (Clostridium perfringens) of the same compound?
Its MIC90 is 2 µg/mL (≈ 3.61 µM).

And the MIC50 (Peptoniphilus harei)?
Its MIC50 is 0.25 µg/mL (≈ 0.451 µM).

And the MIC90 (Peptoniphilus harei)?
The MIC90 was 16 µg/mL (≈ 28.9 µM).

What about the MIC50 (Prevotella nanceiensis) of the same compound?
Its MIC50 is 1 µg/mL (≈ 1.8 µM).

And the MIC90 (Prevotella nanceiensis)?
The MIC90 was 8 µg/mL (≈ 14.4 µM).

And the MIC50 (Clostridium cadaveris)?
The MIC50 was 2 µg/mL (≈ 3.61 µM).

What about the MIC90 (Clostridium cadaveris) of the same compound?
Its MIC90 is 64 µg/mL (≈ 115 µM).

And the MIC50 (Fusobacterium nucleatum)?
The MIC50 was 0.125 µg/mL (≈ 0.225 µM).

What about the MIC90 (Fusobacterium nucleatum) of the same compound?
The MIC90 was 0.5 µg/mL (≈ 0.902 µM).

What about the MIC50 (Atopobium parvulum) of the same compound?
The MIC50 was 0.5 µg/mL (≈ 0.902 µM).

And the MIC90 (Atopobium parvulum)?
Its MIC90 is 2 µg/mL (≈ 3.61 µM).

What about the MIC50 [3] of the same compound?
The MIC50 was 2 µg/mL (≈ 3.61 µM).

And the MIC90 [3]?
Its MIC90 is 64 µg/mL (≈ 115 µM).

What about the MIC50 (Clostridium hylemonae) of the same compound?
Its MIC50 is 2 µg/mL (≈ 3.61 µM).

What about the MIC90 (Clostridium hylemonae) of the same compound?
Its MIC90 is 64 µg/mL (≈ 115 µM).

What about the MIC50 (Clostridium tertium) of the same compound?
Its MIC50 is 2 µg/mL (≈ 3.61 µM).

What about the MIC90 (Clostridium tertium) of the same compound?
The MIC90 was 64 µg/mL (≈ 115 µM).

And the MIC50 (Clostridium symbiosum)?
The MIC50 was 2 µg/mL (≈ 3.61 µM).

What about the MIC90 (Clostridium symbiosum) of the same compound?
Its MIC90 is 64 µg/mL (≈ 115 µM).

And the MIC50 (Bacteroides caccae)?
Its MIC50 is > 64 µg/mL.

What about the MIC90 (Bacteroides caccae) of the same compound?
The MIC90 was > 64 µg/mL.

What about the MIC50 (Prevotella buccae) of the same compound?
Its MIC50 is 0.25 µg/mL (≈ 0.451 µM).

And the MIC90 (Prevotella buccae)?
Its MIC90 is 64 µg/mL (≈ 115 µM).

What about the MIC50 (Clostridioides difficile) of the same compound?
The MIC50 was 2 µg/mL (≈ 3.61 µM).

What about the MIC90 (Clostridioides difficile) of the same compound?
Its MIC90 is 64 µg/mL (≈ 115 µM).

And the MIC50 [4]?
The MIC50 was 2 µg/mL (≈ 3.61 µM).

What about the MIC90 [4] of the same compound?
Its MIC90 is 64 µg/mL (≈ 115 µM).
